IC50 data for 6 molecules are collected here from ChEMBL document CHEMBL3779834, “Prenylated Acylphloroglucinols with Leishmanicidal Activity from the Fern Elaphoglossum lindbergii” (J Nat Prod, 2016).

Usually IC50 stands for the midpoint of a concentration-inhibition curve. The low end stands for greater potency, the high end for weaker potency.

The test system of one test is Leishmania amazonensis. The test is described as follows: Leshmanicidal activity against promastigote stage of Leishmania amazonensis clone 1 AML MHOM/BR/76/LTB-012 after 72 hrs by XTT-based microplate reader analysis. The class given is functional, organism-based. To be noted: clone 1 AML MHOM/BR/76/LTB-012, 72 h. The essentials: (§1)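 Log-phase promastigotes, grown at 26 °C in Schneider's insect medium (pH 6.8) with 10% heat-inactivated FBS, seeded at 1 × 10^6 parasites/mL. Test substances in DMSO at 0.75−100 μg/mL, 72 h at 26 °C. XTT (1 mg/mL) with PMS (0.06 mg/mL) added, further 4 h at 26 °C, OD read at 450 nm. DMSO 1% negative, amphotericin B 0.5 μg/mL positive control. IC50 = 50% viability decrease, mean ± standard error.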
A general note: Tetrazolium assays rely on reduction of a dye to a coloured formazan, in cell work by metabolically active cells.

The test system of another test is Leishmania braziliensis. The test is described as follows: Leshmanicidal activity against promastigote stage of Leishmania braziliensis strand M2904 C192 RJA after 72 hrs by XTT-based microplate reader analysis. The class given is functional, organism-based. In outline:
as §1

SMILES strings stand for the structures.

As to `CCCCCC(=O)C1=C(O)[C@@](C)(CC=C(C)C)C(O)=C(Cc2c(O)c(CC=C(C)C)c(OC)c(C(=O)CCCCC)c2O)C1=O`, the IC50 came to 151 µM with Leishmania amazonensis and 66.5 µM with Leishmania braziliensis.

For `CCCC(=O)C1=C(O)[C@@](C)(CC=C(C)C)C(O)=C(Cc2c(O)c3c(c(C(=O)CCC)c2O)OC(C)(C)C=C3)C1=O`, the IC50 is 16.3 µM in the test with Leishmania amazonensis and 13.6 µM in the test with Leishmania braziliensis.

Consider `CCCCCC(=O)C1=C(O)[C@@](C)(CC=C(C)C)C(O)=C(Cc2c(O)c3c(c(C(=O)CCC)c2O)OC(C)(C)C=C3)C1=O`, for which the IC50 with Leishmania amazonensis amounted to 52.4 µM; with Leishmania braziliensis, 29.9 µM.

With `CCCCCC(=O)C1=C(O)[C@@](C)(CC=C(C)C)C(O)=C(Cc2c(O)c(CC3=C(O)[C@](C)(CC=C(C)C)C(O)=C(C(=O)CCCCC)C3=O)c(O)c(C(=O)CCC)c2O)C1=O`, the concentration for half-maximal inhibition (IC50) in the test on Leishmania amazonensis and in the test on Leishmania braziliensis was more than 100 µg/mL throughout.

For the molecule `CCCCCC(=O)c1c(O)c(CC2=C(O)[C@](C)(CC=C(C)C)C(O)=C(C(=O)CCC)C2=O)c(O)c(CC2=C(O)[C@](C)(CC=C(C)C)C(O)=C(C(=O)CCC)C2=O)c1O`, the IC50 with Leishmania amazonensis is more than 100 µg/mL; with Leishmania braziliensis it was 87.7 µM.

For `C[C@@H]1[C@H](O)[C@@H](C)/C=C/C=C/C=C/C=C/C=C/C=C/C=C/[C@H](O[C@@H]2O[C@H](C)[C@@H](O)[C@H](N)[C@@H]2O)C[C@@H]2O[C@](O)(C[C@@H](O)C[C@@H](O)[C@H](O)CC[C@@H](O)C[C@@H](O)CC(=O)O[C@H]1C)C[C@H](O)[C@H]2C(=O)O` [AMPHOTERICIN B], the values for the concentration for half-maximal inhibition (IC50) in the test with Leishmania amazonensis and in the test with Leishmania braziliensis were 0.11 µM and 0.12 µM, respectively.
